Experimental data reported in ChEMBL document CHEMBL1125286, “Zatosetron, a potent, selective, and long-acting 5HT3 receptor antagonist: synthesis and structure-activity relationships” (J Med Chem, 1992).
One block for each compound: values may come before it.

Assays:
Format in all cases: functional, organism-based
[1] = target: T1, Serotonin 3 (5-HT3) receptor (Rattus norvegicus) (UniProt P35563+Q9JJ16); experiment: 5-hydroxytryptamine 3 receptor antagonistic activity measured by inhibition of 5-HT-induced bradycardia (iv administration 10 ug/kg dose in urethane-anesthetized rats)
Method in brief: (§1)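 Urethane-anesthetized rats. First 5HT challenge 30 μg/kg iv gives a transient bradycardia. Once heart rate is back at steady state (≤5 min), test compound or saline goes in via the femoral vein. 5HT 30 μg/kg iv is repeated 15 min later. % inhibition is the difference between first and second bradycardia at peak, each animal its own control. Means ± SEM, groups of 3–16 rats.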

[2] = target: T1, Serotonin 3 (5-HT3) receptor (Rattus norvegicus); experiment: 5-hydroxytryptamine 3 receptor antagonistic activity as inhibition of 5-HT-induced bradycardia after iv administration of 100 ug/kg dose in urethane-anesthetized rats; method in brief: as §1
[3] = target: T1, Serotonin 3 (5-HT3) receptor (Rattus norvegicus); experiment: 5-hydroxytryptamine 3 receptor antagonistic activity was measured by the inhibition of 5H+ T-induced bradycardia after iv administration of 1000 ug/kgetized rats; method in brief: as §1
[4] = target: T1, Serotonin 3 (5-HT3) receptor (Rattus norvegicus); experiment: 5-hydroxytryptamine 3 receptor antagonistic activity was measured by the inhibition of 5H+ T-induced bradycardia after iv administration of 3 ug/kg dose in urethane-anesthetized rats
Method in brief: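 Urethane-anesthetized rats; antagonist or saline given iv via femoral vein after heart rate settled (≤5 min) from an initial 5HT challenge (30 µg/kg iv). 5HT was given again 15 min later. Peak bradycardia measured, each rat its own control; % inhibition = difference between first and second responses. Groups of 3–16 rats, means ± SEM.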

[5] = target: T1, Serotonin 3 (5-HT3) receptor (Rattus norvegicus); experiment: 5-hydroxytryptamine 3 receptor antagonistic activity was measured by the inhibition of 5H+ T-induced bradycardia after iv administration of 1000 ug/kg dose in urethane-anesthetized rats; method in brief: as §1
[6] = target: T1, Serotonin 3 (5-HT3) receptor (Rattus norvegicus); experiment: 5-HT3 receptor antagonistic activity was measured by the inhibition of 5-HT-induced bradycardia after iv administration of 1000 ug/kg dose in urethane-anesthetized rats; method in brief: as §1
[7] = target: T1, Serotonin 3 (5-HT3) receptor (Rattus norvegicus); experiment: Compound was tested for the inhibition of 5-HT-induced bradycardia after intravenous administration of 30 ug/kg dose in urethane-anesthetized rats; method in brief: as §1
[8] = target: T1, Serotonin 3 (5-HT3) receptor (Rattus norvegicus); experiment: 5-hydroxytryptamine 3 receptor antagonistic activity was measured by the inhibition of 5-HT-induced bradycardia after iv administration of 1000 ug/kg dose in urethane-anesthetized rats; method in brief: as §1

inhibition [1]: 71.7%
SMILES: CN1C2CCC1CC(NC(=O)c1cc(F)cc3c1OC(C)(C)C3)C2 (centres undefined)

SMILES: CC1Cc2cc(F)cc(C(=O)OC3CC4CCC(C3)N4C)c2O1 (centres undefined)
inhibition [1]: 32.2%

SMILES: CN1C2CCC1CC(OC(=O)c1cccc3oc4ccccc4c13)C2 (centres undefined)
inhibition [2]: 12.4%
inhibition [3]: 66.3%
inhibition [1]: 0%

inhibition [1]: 54.7%
SMILES: CN1C2CCC1CC(NC(=O)c1cc(O)cc3c1OC(C)(C)C3)C2 (centres undefined)

inhibition [4]: 25.9%
inhibition [1]: 67.1%
SMILES: CN1[C@@H]2CC[C@H]1C[C@@H](NC(=O)c1cc(Cl)cc3c1OC(C)(C)C3)C2 (stereo in doubt; 50)

SMILES: CN1C2CCC1CC(OC(=O)c1ccc3c(c1)oc1ccccc13)C2 (centres undefined)
inhibition [5]: 1.5%

inhibition [1]: 28.9%
SMILES: COc1cc2c(c(C(=O)NC3CC4CCC(C3)N4C)c1)OC(C)C2 (centres undefined)

SMILES: CN1[C@@H]2CC[C@H]1C[C@H](OC(=O)c1ccccc1)C2
inhibition [5]: 88.1%

SMILES: CN1CCC(OC(=O)c2ccccc2)CC1
inhibition [6]: 0%

SMILES: CC1Oc2c(C(=O)OC3CC4CCC(C3)N4C)cccc2C1C (stereo in doubt; 26)
inhibition [4]: 1.8%
inhibition [7]: 78.7%
inhibition [1]: 29.9%

inhibition [4]: 13.7%
inhibition [1]: 47.5%
SMILES: CN1C2CCC1CC(NC(=O)c1cccc3c1OC(C)(C)C3)C2 (centres undefined)

inhibition [2]: 87.6%
inhibition [1]: 22.3%
SMILES: CC1Cc2cccc(C(=O)NC3CC4CCC(C3)N4C)c2O1 (centres undefined)

SMILES: CC1Cc2cccc(C(=O)OC3CC4CCC(C3)N4C)c2O1 (centres undefined)
inhibition [1]: 30.6%

SMILES: Cc1coc2c(C(=O)OC3CC4CCC(C3)N4C)cccc12 (centres undefined)
inhibition [1]: 7.7%

SMILES: CN1C2CCC1CC(OC(=O)c1ccc(OC(F)(F)F)cc1)C2 (centres undefined)
inhibition [8]: 4.7%

SMILES: CN1C2CCC1CC(CC(=O)c1ccccc1)C2 (centres undefined)
inhibition [2]: 31.3%

SMILES: CN1C2CCC1CC(OC(=O)c1cccc3c1OC(C)(C)C3)C2 (centres undefined)
inhibition [4]: 20.8%
inhibition [1]: 38%

SMILES: Cc1cc2c(c(C(=O)OC3CC4CCC(C3)N4C)c1)OCC2 (centres undefined)
inhibition [2]: 67.2%
inhibition [1]: 28.8%

SMILES: CN1C2CCC1CC(OC(=O)c1cccc3c1OCC3)C2 (centres undefined)
inhibition [2]: 51.2%
inhibition [1]: 27%
